Source: ChEMBL document CHEMBL1122229, “alpha-adrenoreceptor reagents. 1. Synthesis of some 1,4-benzodioxans as selective presynaptic alpha 2-adrenoreceptor antagonists and potential antidepressants” (J Med Chem, 1983)
Active and inactive are the calls of the source. The rule behind the calls is not given here.

Assays:
[1] = biological target: T1, Adrenergic receptor alpha-2 (Rattus norvegicus, UniProt P22086+P19328+P22909); assay: Alpha-2 adrenergic receptor pA2 value against clonidine in vitro experiment in rat vas deferens; type: tissue-based
T1 sequence (P22086 whole entry): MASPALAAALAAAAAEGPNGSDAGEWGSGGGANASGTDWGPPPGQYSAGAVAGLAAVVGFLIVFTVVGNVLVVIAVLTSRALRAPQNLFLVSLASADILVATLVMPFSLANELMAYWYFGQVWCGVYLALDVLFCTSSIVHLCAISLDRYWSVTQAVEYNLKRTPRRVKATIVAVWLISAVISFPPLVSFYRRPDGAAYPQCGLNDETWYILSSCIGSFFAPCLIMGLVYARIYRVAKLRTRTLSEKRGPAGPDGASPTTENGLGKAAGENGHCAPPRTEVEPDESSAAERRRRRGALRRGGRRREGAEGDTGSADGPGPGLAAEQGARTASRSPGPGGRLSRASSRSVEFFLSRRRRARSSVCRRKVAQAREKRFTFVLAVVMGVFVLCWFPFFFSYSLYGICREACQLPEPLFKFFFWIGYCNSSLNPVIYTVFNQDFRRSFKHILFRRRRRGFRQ
T1 sequence (P19328 whole entry): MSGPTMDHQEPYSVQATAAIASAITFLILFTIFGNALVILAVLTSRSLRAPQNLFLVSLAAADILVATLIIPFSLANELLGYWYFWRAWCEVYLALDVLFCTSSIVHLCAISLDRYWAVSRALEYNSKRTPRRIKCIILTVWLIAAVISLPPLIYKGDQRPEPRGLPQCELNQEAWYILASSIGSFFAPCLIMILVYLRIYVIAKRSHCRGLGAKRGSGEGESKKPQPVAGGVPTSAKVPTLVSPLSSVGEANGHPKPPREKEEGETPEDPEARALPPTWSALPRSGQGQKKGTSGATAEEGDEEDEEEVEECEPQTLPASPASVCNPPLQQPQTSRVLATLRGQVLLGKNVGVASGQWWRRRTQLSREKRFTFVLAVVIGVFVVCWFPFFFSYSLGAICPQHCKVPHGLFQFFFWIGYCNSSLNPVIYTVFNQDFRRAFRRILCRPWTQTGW
T1 sequence (P22909 whole entry): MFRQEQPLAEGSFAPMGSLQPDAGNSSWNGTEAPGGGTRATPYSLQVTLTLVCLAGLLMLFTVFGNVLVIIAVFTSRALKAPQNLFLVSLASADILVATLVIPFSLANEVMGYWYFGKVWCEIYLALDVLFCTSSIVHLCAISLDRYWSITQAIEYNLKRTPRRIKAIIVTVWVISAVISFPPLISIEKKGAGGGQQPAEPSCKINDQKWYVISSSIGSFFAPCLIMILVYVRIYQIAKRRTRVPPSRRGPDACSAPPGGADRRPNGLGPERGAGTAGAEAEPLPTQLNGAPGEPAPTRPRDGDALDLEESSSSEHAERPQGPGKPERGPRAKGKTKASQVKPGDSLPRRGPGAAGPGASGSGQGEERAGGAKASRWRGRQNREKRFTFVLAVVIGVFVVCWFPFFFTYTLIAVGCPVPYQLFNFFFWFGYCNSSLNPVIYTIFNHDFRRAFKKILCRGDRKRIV
Procedure, shortened: (§1)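 pA2 was obtained by Arunlakshana–Schild analysis at postsynaptic α1 (anococcygeus) or presynaptic α2 (vas deferens) sites. Values are mean ± SEM of at least six experiments.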

[2] = biological target: T2, Adrenergic receptor alpha-1 (Rattus norvegicus, UniProt P15823+P23944+P43140); assay: Alpha-1 adrenergic receptor pA2 value against norepinephrine in vitro experiment in rat anococcygeus.; procedure, shortened: as §1
T2 sequence (P15823 whole entry): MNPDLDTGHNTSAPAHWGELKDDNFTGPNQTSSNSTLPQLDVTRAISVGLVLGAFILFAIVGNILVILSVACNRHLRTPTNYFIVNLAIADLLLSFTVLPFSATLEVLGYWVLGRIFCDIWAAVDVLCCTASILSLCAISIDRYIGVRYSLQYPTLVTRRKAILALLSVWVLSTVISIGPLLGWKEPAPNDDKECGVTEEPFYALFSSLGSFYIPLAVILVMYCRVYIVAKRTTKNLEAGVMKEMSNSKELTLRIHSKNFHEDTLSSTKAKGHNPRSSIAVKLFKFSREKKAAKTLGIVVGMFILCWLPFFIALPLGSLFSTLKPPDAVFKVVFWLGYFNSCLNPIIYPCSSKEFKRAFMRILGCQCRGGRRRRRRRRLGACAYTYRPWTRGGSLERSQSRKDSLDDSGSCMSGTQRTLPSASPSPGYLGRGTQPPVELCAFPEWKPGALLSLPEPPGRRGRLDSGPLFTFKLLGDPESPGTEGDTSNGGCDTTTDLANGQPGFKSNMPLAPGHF
T2 sequence (P23944 whole entry): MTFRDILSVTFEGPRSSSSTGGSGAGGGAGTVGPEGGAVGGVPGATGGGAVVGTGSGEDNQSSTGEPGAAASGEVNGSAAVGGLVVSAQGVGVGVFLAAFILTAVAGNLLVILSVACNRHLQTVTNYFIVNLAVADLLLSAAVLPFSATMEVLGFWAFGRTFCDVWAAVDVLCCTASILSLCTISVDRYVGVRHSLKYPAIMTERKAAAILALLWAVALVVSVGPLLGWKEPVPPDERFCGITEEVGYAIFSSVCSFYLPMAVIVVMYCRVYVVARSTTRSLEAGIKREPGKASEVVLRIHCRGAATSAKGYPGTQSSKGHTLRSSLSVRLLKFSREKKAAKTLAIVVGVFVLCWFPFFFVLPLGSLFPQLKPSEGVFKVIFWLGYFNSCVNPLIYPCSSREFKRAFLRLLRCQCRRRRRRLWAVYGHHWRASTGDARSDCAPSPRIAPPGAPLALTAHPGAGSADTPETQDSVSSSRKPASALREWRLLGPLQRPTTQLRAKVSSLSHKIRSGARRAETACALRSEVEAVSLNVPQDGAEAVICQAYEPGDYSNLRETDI
T2 sequence (P43140 whole entry): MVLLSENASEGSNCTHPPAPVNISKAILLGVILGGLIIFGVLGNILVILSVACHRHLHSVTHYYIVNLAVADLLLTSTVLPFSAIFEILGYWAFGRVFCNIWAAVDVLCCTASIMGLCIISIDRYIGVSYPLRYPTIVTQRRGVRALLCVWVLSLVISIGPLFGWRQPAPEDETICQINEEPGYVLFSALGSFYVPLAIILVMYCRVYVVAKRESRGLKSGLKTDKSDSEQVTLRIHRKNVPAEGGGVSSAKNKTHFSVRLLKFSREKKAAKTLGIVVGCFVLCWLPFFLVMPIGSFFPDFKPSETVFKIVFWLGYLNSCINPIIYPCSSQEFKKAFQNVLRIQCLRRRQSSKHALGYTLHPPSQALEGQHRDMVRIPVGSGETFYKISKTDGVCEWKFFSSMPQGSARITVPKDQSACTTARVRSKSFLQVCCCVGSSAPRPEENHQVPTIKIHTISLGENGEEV

[3] = biological target: T3, Adrenergic receptor alpha-1 (Rattus norvegicus) (UniProt P15823+P23944+P43140); assay: In vitro postsynaptic antagonist potency at alpha-1 adrenergic receptor in rat anococcygeus relative to compound 5 (RX781094); type: functional
[4] = biological target: T3, Adrenergic receptor alpha-1 (Rattus norvegicus); assay: Ratio of presynaptic antagonist potency to postsynaptic antagonist potency; type: functional
[5] = Ratio of pA2 value against alpha2 to alpha-1 adrenoceptor
Procedure, shortened: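 α2/α1 selectivity was taken as the antilog of the difference between the pA2 values at α2- and α1-adrenoreceptors.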

[6] = biological target: T4, Adrenergic receptor alpha-2 (Rattus norvegicus) (UniProt P22086+P19328+P22909); assay: In vitro presynaptic antagonist potency at alpha-2 adrenergic receptor in rat or mouse vas deferens relative to compound 5 (RX781094); type: functional, tissue-based
Procedure, shortened: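 Prostatic halves of rat vas deferens (male Sprague–Dawley rats, 200–250 g; Krebs, 30 °C, 95% O2/5% CO2; 3-ms, 40 V, 0.1 Hz field pulses) or mouse vas deferens (Mg-free Krebs, 30 °C; 3-ms pulses, 0.1 Hz, 100–140 V) were used, with isometric twitch recording. […] The concentration giving 50% reversal was compared with the RX781094 standard in the same tissue.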

[7] = biological target: T4, Adrenergic receptor alpha-2 (Rattus norvegicus); assay: In vitro presynaptic agonist potency at alpha-2 adrenergic receptor in rat or mouse vas deferens relative to clonidine; IA means inactive; type: functional, tissue-based
Procedure, shortened: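 Field-stimulated rat or mouse vas deferens (Krebs, 30 °C, 95% O2/5% CO2, 3-ms pulses at 0.1 Hz) with isometric twitch recording. […] Standard dose-response curves were run before and after the analogue's curve.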

[8] = biological target: T3, Adrenergic receptor alpha-1 (Rattus norvegicus); assay: In vitro postsynaptic agonist potency at alpha-1 adrenergic receptor in rat anococcygeus muscle relative to phenylephrine; IA means inactive.; type: functional, tissue-based
Procedure, shortened: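 Rat anococcygeus muscle (male Sprague–Dawley rats, 200–250 g) suspended at 0.5 g initial tension in a 50-mL organ bath. […] Standard dose-response curves were run before and after the analogue's curve.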

[9] = biological target: T3, Adrenergic receptor alpha-1 (Rattus norvegicus); assay: In vitro postsynaptic antagonist potency at alpha-1-adrenoceptor in rat anococcygeus relative to compound 5 (RX781094); type: functional
[10] = biological target: T3, Adrenergic receptor alpha-1 (Rattus norvegicus); assay: In vitro postsynaptic agonist potency at alpha-1 adrenergic receptor in rat anococcygeus muscle relative to phenylephrine; type: functional, tissue-based
[11] = biological target: T2, Adrenergic receptor alpha-1; assay: Alpha-1-adrenoceptor pA2 value against norepinephrine in vitro experiment in rat anococcygeus.; procedure, shortened: as §1
[12] = biological target: T2, Adrenergic receptor alpha-1; assay: alpha-1 adrenergic receptor pA2 value against norepinephrine in vitro experiment in rat anococcygeus
[13] = Selectivity ratio of presynaptic antagonist potency to postsynaptic antagonist potency; type: functional
Procedure, shortened: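 Selectivity ratio is the antilog of the difference between pA2 values at presynaptic α2- and postsynaptic α1-adrenoreceptors. pA2 values were derived by the Arunlakshana–Schild method, each a mean ± SEM of at least six experiments.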

| pA2 [12] | Compound | pA2 [1] | pA2 [2] | Antagonist potency [3] | Selectivity [4] | Selectivity [5] | Antagonist potency [6] | Agonist potency [7] | Agonist potency [8] | Antagonist potency [9] | Agonist potency [10] | pA2 [11] | Selectivity [13] |
| --- | --- | --- | --- | --- | --- | --- | --- | --- | --- | --- | --- | --- | --- |
| – | Cc1ccc2c(c1)OCC(C1=NCCN1)O2 (centres undefined) | 7.56 | 6.17 | 0.4 | 0.21 | 30 | 0.08 | inactive | inactive | – | – | – | – |
| – | Cc1ccc2c(c1)OC(C1=NCCN1)CO2 (centres undefined) | 7.1 | – | – | 0.14 | 17 | 0.08 | inactive | – | 0.8 | 0.004 | 5.87 | – |
| 4.85 | CCn1ccnc1CC1COc2ccccc2O1 (centres undefined) [IMILOXAN] | 6.98 | – | 0.036 | – | 135 | 0.02 | inactive | inactive | – | – | – | 0.53 |
